From ChEMBL document CHEMBL1145431, “Improved anti-osteoporosis potency and reduced endometrial membrane hyperplasia during hormone replacement therapy with estrogen-RGD peptide conjugates” (2007)
Where a SMILES comes first, the peptide text is derived from it. The star is where a group is joined. X1 = C[C@]12CC[C@@H]3c4ccc(OCC(=O)*)cc4CC[C@H]3[C@@H]1CCC2O

Columns and labels:
Mus musculus [1] = experiment: Effect on uterus weight in mouse at 0.055 mmol/kg, ip; assay type: functional
Procedure, shortened: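 Dose study in abdominally ovariectomized female Kuiming mice (30.7 ± 3.1 g). Daily i.p. dosing in aqueous 0.5% CMC from day 5 after surgery for 4 weeks, at 110.3, 55.15 or 11.03 × 10-3 mmol/kg. Liver, lung, spleen and uterus were removed after pentobarbital euthanasia and weighed. n = 12, ANOVA, p < 0.05.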

Mus musculus [2] = experiment: Effect on femur length in recipient mouse at 0.011 mmol/kg, ip; assay type: functional
Procedure, shortened: (§1)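 Dose-response in OVX Kuiming mice, i.p. daily for 4 weeks in 0.5% CMC at 11.03, 55.15 or 110.3 × 10-3 mmol/kg. Left femur: length, then defatting, drying at 120 °C for 6 h (dry weight), ashing at 800 °C for 8 h. Ash/dry ratio gives mineral content. Ash Ca and P measured colorimetrically. Liver, lung and spleen weighed directly. n = 12, ANOVA.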

Mus musculus [3] = experiment: Effect on serum calcium level in ovariectomized mouse at 0.1103 mmol/kg, ip once daily for 4 weeks; assay type: functional
Procedure, shortened: (§2)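 OVX Kuiming mice dosed i.p. daily for 4 weeks in 0.5% CMC. Blood taken retro-orbitally on the day after the last dose, stood 30 min, spun at 3000 g for 20 min, serum stored at -20 °C. Calcium by o-methylphenolphthalein complexone, phosphorus by molybdenum blue, ALP by activity with disodium phenylphosphate substrate.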

Mus musculus [4] = experiment: Effect on femur length in ovariectomized mouse at 0.1103 mmol/kg, ip once daily for 4 weeks; assay type: functional
Procedure, shortened: (§3)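 Female Kuiming mice (7 weeks, 30.7 ± 3.1 g) ovariectomized, sham group abdominorotomy. From day 5, i.p. once daily for 4 weeks at 110.3 × 10-3 mmol/kg in 0.5% CMC. Left femur cleaned, length measured, defatted in chloroform-methanol (2:1, 2 × 3 h), dried 120 °C 6 h for dry weight, ashed 800 °C 8 h. Mineral content = ash/dry weight. Ash dissolved in 6 N HCl and diluted. Ca by o-methylphenolphthalein complexone, P by molybdenum blue. Lungs and livers weighed directly.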

Mus musculus [5] = experiment: Effect on dry weight of femurs in recipient mouse at 0.055 mmol/kg, ip; assay type: functional, Femur; procedure, shortened: as §1
Mus musculus [6] = experiment: Effect on uterus weight in ovariectomized mouse at 0.1103 mmol/kg, ip once daily for 4 weeks; assay type: functional
Procedure, shortened: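 Female Kuiming mice (7 weeks old, 30.7 ± 3.1 g), abdominal OVX under pentobarbital (40.0 mg/kg i.p.). From day 5 after surgery, i.p. injection once daily for 4 weeks, compound in aqueous 0.5% CMC prepared just before use. The day after the last dose, mice were anesthetized and killed, and lungs, livers, spleens and uteri were removed and weighed directly. n = 12, ANOVA, p < 0.05.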

Mus musculus [7] = experiment: Effect on spleen weight in mouse at 0.1103 mmol/kg, po; assay type: functional
Procedure, shortened: (§4)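 Female Kuiming mice (7 weeks old, 30.7 ± 3.1 g) under abdominal OVX, sham group abdominorotomy only. From day 5 after surgery, dosed orally once daily for 4 weeks at 110.3 × 10-3 mmol/kg in 0.5% CMC (0.2 mL), vehicle group CMC alone. Blood drawn retro-orbitally, then left femur and organs removed under pentobarbital (40.0 mg/kg, i.p.).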

Mus musculus [8] = experiment: Effect on mineral level in mouse femur at 0.011 mmol/kg, ip; assay type: functional; details: in the assay text read “0.11 mmol/kg” for “0.011 mmol/kg”; procedure, shortened: as §1
Mus musculus [9] = experiment: Effect on spleen weight in mouse at 0.055 mmol/kg, ip; assay type: functional; procedure, shortened: as §1
Mus musculus [10] = experiment: Effect on dry weight of femurs in ovariectomized mouse at 0.1103 mmol/kg, ip once daily for 4 weeks; assay type: functional, Femur; procedure, shortened: as §3
Mus musculus [11] = experiment: Effect on serum phosphorous level in mouse at 0.011 mmol/kg, ip; assay type: functional; details: in the assay text read “0.11 mmol/kg” for “0.011 mmol/kg”
Procedure, shortened: (§5)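 Dose-response in OVX Kuiming mice, i.p. daily for 4 weeks in 0.5% CMC at 11.03, 55.15 or 110.3 × 10-3 mmol/kg. Serum from retro-orbital blood (3000 g, 20 min). Calcium by o-methylphenolphthalein complexone, phosphorus by molybdenum blue, ALP by activity on disodium phenylphosphate. n = 12, ANOVA.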

Mus musculus [12] = experiment: Effect on liver weight in ovariectomized mouse at 0.110 mmol/kg, ip once daily for 4 weeks; assay type: functional; procedure, shortened: as §3
Mus musculus [13] = experiment: Effect on serum ALP lavel in ovariectomized mouse at 0.1103 mmol/kg, ip once daily for 4 weeks; assay type: functional; procedure, shortened: as §2
Mus musculus [14] = experiment: Effect on mineral level in mouse femur at 0.055 mmol/kg, ip; assay type: functional; procedure, shortened: as §1
Mus musculus [15] = experiment: Effect on dry weight of femurs in mouse at 0.1103 mmol/kg, po; assay type: functional, Femur; procedure, shortened: as §4
Mus musculus [16] = experiment: Effect on phosphorous level in mouse femur at 0.055 mmol/kg, ip; assay type: functional; procedure, shortened: as §1
Mus musculus [17] = experiment: Effect on phosphorus level in ovariectomized mouse at 0.1103 mmol/kg, ip once daily for 4 weeks; assay type: functional; procedure, shortened: as §3
Mus musculus [18] = experiment: Effect on lung weight in mouse at 0.1103 mmol/kg, po; assay type: functional; procedure, shortened: as §4
Mus musculus [19] = experiment: Effect on serum calcium level in mouse at 0.1103 mmol/kg, ip; assay type: functional; procedure, shortened: as §2
Mus musculus [20] = experiment: Effect on lung weight in ovariectomized mouse at 0.1103 mmol/kg, ip once daily for 4 weeks; assay type: functional; procedure, shortened: as §3
Mus musculus [21] = experiment: Effect on liver weight in mouse at 0.1103 mmol/kg, po; assay type: functional; procedure, shortened: as §4
Mus musculus [22] = experiment: Effect on femur ash weight in ovariectomized mouse at 0.1103 mmol/kg, ip once daily for 4 weeks; assay type: functional; procedure, shortened: as §3
Mus musculus [23] = experiment: Effect on femur ash weight in mouse at 0.1103 mmol/kg, po; assay type: functional; procedure, shortened: as §4
Mus musculus [24] = experiment: Effect on dry weight of femur in recipient mouse at 0.011 mmol/kg, ip; assay type: functional; procedure, shortened: as §1
Mus musculus [25] = experiment: Effect on spleen weight in mouse at 0.011 mmol/kg, ip; assay type: functional; procedure, shortened: as §1
Mus musculus [26] = experiment: Effect on serum ALP level in mouse at 0.1103 mmol/kg, ip; assay type: functional; procedure, shortened: as §2
Mus musculus [27] = experiment: Effect on lenght of femur in mouse at 0.110 mmol/kg, po; assay type: functional; procedure, shortened: as §4
Mus musculus [28] = experiment: Effect on calcium level in mouse at 0.1103 mmol/kg, po; assay type: functional; procedure, shortened: as §4
Mus musculus [29] = experiment: Effect on femur ash weight in recipient mouse at 0.055 mmol/kg, ip; assay type: functional; procedure, shortened: as §1
Mus musculus [30] = experiment: Effect on mineral content in ovariectomized mouse at 0.1103 mmol/kg, ip once daily for 4 weeks; assay type: functional; procedure, shortened: as §3
Mus musculus [31] = experiment: Effect on lung weight in mouse at 0.011 mmol/kg, ip; assay type: functional; procedure, shortened: as §1
Mus musculus [32] = experiment: Effect on serum calcium level in mouse at 0.055 mmol/kg, ip; assay type: functional; procedure, shortened: as §5
Mus musculus [33] = experiment: Effect on serum phosphorous level in mouse at 0.055 mmol/kg, ip; assay type: functional; procedure, shortened: as §5
Mus musculus [34] = experiment: Effect on calcium level in mouse femur at 0.055 mmol/kg, ip; assay type: functional; procedure, shortened: as §1
Mus musculus [35] = experiment: Effect on serum ALP level in mouse at 0.055 mmol/kg, ip; assay type: functional; procedure, shortened: as §5
Mus musculus [36] = experiment: Effect on femur length in recipient mouse at 0.055 mmol/kg, ip; assay type: functional; procedure, shortened: as §1
Mus musculus [37] = experiment: Effect on serum phosphorous Concentration in mouse at 0.110 mmol/kg, po; assay type: functional
Procedure, shortened: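 Oral OVX Kuiming mouse model, dosed daily for 4 weeks at 110.3 × 10-3 mmol/kg in 0.5% CMC. Retro-orbital blood stood 30 min at room temperature and was spun at 3000 g for 20 min. Serum kept at -20 °C. Calcium read by o-methylphenolphthalein complexone, phosphorus by molybdenum blue, ALP by activity on disodium phenylphosphate substrate.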

CC(C)[C@H](NC(=O)[C@H](CC(=O)O)NC(=O)CNC(=O)[C@H](CCCNC(=N)N)NC(=O)COc1ccc2c(c1)CC[C@@H]1[C@@H]2CC[C@]2(C)C(O)CC[C@@H]12)C(=O)O (some centres not stated) (X1-RGDV-OH)
Activity (Mus musculus [1]): 57.6 mg | Activity (Mus musculus [2]): 1.64 cm | Activity (Mus musculus [3]): 2.003 mmol/L | Activity (Mus musculus [4]): 1.64 cm | Activity (Mus musculus [5]): 57.5 mg | Activity (Mus musculus [6]): 50.3 mg | Activity (Mus musculus [7]): 134 mg | Ratio (Mus musculus [8]): 0.63 | Activity (Mus musculus [9]): 140 mg | Activity (Mus musculus [10]): 63.7 mg | Activity (Mus musculus [11]): 1.6 mmol/L | Activity (Mus musculus [12]): 1.363 g | Activity (Mus musculus [13]): 30.514 U/L | Ratio (Mus musculus [14]): 0.539 | Activity (Mus musculus [15]): 68.4 mg | Activity (Mus musculus [16]): 24.315% | Activity (Mus musculus [17]): 24.991% | Activity (Mus musculus [18]): 163 mg | Activity (Mus musculus [19]): 2.005 mmol/L | Activity (Mus musculus [20]): 162 mg | Activity (Mus musculus [21]): 1.337 g | Activity (Mus musculus [22]): 40 mg | Activity (Mus musculus [23]): 33.7 mg | Activity (Mus musculus [24]): 50.9 mg | Activity (Mus musculus [25]): 156 mg | Activity (Mus musculus [26]): 30.5 U/L | Activity (Mus musculus [27]): 1.614 cm | Activity (Mus musculus [28]): 52.197% | Activity (Mus musculus [29]): 32.3 mg | Ratio (Mus musculus [30]): 0.63 | Activity (Mus musculus [31]): 188 mg | Activity (Mus musculus [32]): 2.084 mmol/L | Activity (Mus musculus [33]): 1.586 mmol/L | Activity (Mus musculus [34]): 57.13% | Activity (Mus musculus [35]): 32.786 U/L | Activity (Mus musculus [36]): 1.643 cm | Activity (Mus musculus [37]): 1.61 mmol/L
